Measured values as given in ChEMBL document CHEMBL3098086, “Synthesis and biological evaluation of α-triazolyl chalcones as a new type of potential antimicrobial agents and their interaction with calf thymus DNA and human serum albumin” (Eur J Med Chem, 2014).
In brackets after ≈: the same amount, converted by molar mass. Activity calls are given as the source filed them. The rule behind the calls is not given here.

What was measured:
DNA [1] = experiment: Displacement of neutral red from calf thymus DNA by UV-vis absorption spectra analysis; assay type: nucleic-acid assay; conditions: Bos taurus
Albumin [2] = molecular target: T1, Albumin (Homo sapiens, UniProt P02768); experiment: Ratio of binding affinity to human serum albumin in presence of Ni2+ to binding affinity to human serum albumin absence of Ni2+; assay type: ADME; conditions: isolated protein
Candida albicans = experiment: Antifungal activity against Candida albicans ATCC 76615 after 24 hrs by micro broth dilution method; assay type: functional; conditions: ATCC 76615, 24 h
Procedure, shortened: (§1)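 Fungi: C. albicans ATCC 76615 and C. mycoderma ATCC 96918. MICs by two-fold broth microdilution in 96-well plates per NCCLS. Fluconazole served as positive control.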

Albumin [3] = molecular target: T1, Albumin; experiment: Ratio of binding affinity to human serum albumin in presence of K+ to binding affinity to human serum albumin absence of K+; assay type: ADME; conditions: isolated protein
Candida = experiment: Antifungal activity against Candida mycoderma ATCC 96918 after 24 hrs by micro broth dilution method; assay type: functional; conditions: ATCC 96918, 24 h; procedure, shortened: as §1
Bacillus subtilis = experiment: Antibacterial activity against Bacillus subtilis ATCC 21216 after 24 hrs by twofold serial dilution method; assay type: functional; conditions: ATCC 21216, 24 h
Procedure, shortened: (§2)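 Bacterial strains: S. aureus ATCC 25923, B. subtilis ATCC 21216, M. luteus ATCC 4698, E. coli JM109, P. aeruginosa ATCC 27853, B. proteus ATCC 13315. MICs by two-fold broth microdilution in 96-well plates per NCCLS. Chloromycin and Norfloxacin served as positive controls.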

Escherichia coli = experiment: Antibacterial activity against Escherichia coli JM109 after 24 hrs by twofold serial dilution method; assay type: functional; conditions: JM109, 24 h; procedure, shortened: as §2
Albumin [4] = molecular target: T1, Albumin; experiment: Ratio of binding affinity to human serum albumin in presence of Ca2+ to binding affinity to human serum albumin absence of Ca2+; assay type: ADME; conditions: isolated protein
Staphylococcus aureus [5] = experiment: Antibacterial activity against methicillin-resistant staphylococcus aureus N315 after 24 hrs by twofold serial dilution method; assay type: functional; conditions: N315, 24 h
Procedure, shortened: (§3)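 Two-fold broth microdilution per NCCLS recommendations. The MIC was read as the minimum inhibitory concentration. Chloromycin and Norfloxacin served as positive controls. Strains were Bacillus typhi (Gram-negative panel) and methicillin-resistant S. aureus N315.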

Albumin [6] = molecular target: T1, Albumin; experiment: Binding affinity to human serum albumin at pH 7.4 at 310 K by fluorescence quenching analysis; assay type: ADME; conditions: isolated protein
Procedure, shortened: (§4)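 Intrinsic HSA Trp fluorescence was quenched by compound titration at pH 7.4 and at 286, 298 or 310 K. Excitation was 295 nm, emission scanned 300–450 nm, both slits 2.5 nm, 1.0 cm quartz cells. Data were fitted by Stern–Volmer analysis to give KSV. Kq was calculated assuming an HSA fluorescence lifetime of 6.4 × 10^-9 s.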

Albumin [7] = molecular target: T1, Albumin; experiment: Ratio of binding affinity to human serum albumin in presence of Pb2+ to binding affinity to human serum albumin absence of Pb2+; assay type: ADME; conditions: isolated protein
Albumin [8] = molecular target: T1, Albumin; experiment: Ratio of binding affinity to human serum albumin in presence of Cu2+ to binding affinity to human serum albumin absence of Cu2+; assay type: ADME; conditions: isolated protein
Albumin [9] = molecular target: T1, Albumin; experiment: Binding affinity to human serum albumin at pH 7.4 at 286 K by fluorescence quenching analysis; assay type: ADME; conditions: isolated protein; procedure, shortened: as §4
Albumin [10] = molecular target: T1, Albumin; experiment: Binding affinity to human serum albumin at pH 7.4 at 298 K by fluorescence quenching analysis; assay type: ADME; conditions: isolated protein; procedure, shortened: as §4
DNA [11] = experiment: Binding affinity to calf thymus DNA by UV-vis absorption spectra analysis; assay type: nucleic-acid assay; conditions: Bos taurus
Staphylococcus aureus [12] = experiment: Antibacterial activity against Staphylococcus aureus ATCC 25923 after 24 hrs by twofold serial dilution method; assay type: functional; conditions: ATCC 25923, 24 h; procedure, shortened: as §2
Albumin [13] = molecular target: T1, Albumin; experiment: Ratio of binding affinity to human serum albumin in presence of Zn2+ to binding affinity to human serum albumin absence of Zn2+; assay type: ADME; conditions: isolated protein
Albumin [14] = molecular target: T1, Albumin; experiment: Ratio of binding affinity to human serum albumin in presence of Fe3+ to binding affinity to human serum albumin absence of Fe3+; assay type: ADME; conditions: isolated protein
Bacillus = experiment: Antibacterial activity against Bacillus proteus ATCC 13315 after 24 hrs by twofold serial dilution method; assay type: functional; conditions: ATCC 13315, 24 h; procedure, shortened: as §2
Salmonella typhi = experiment: Antibacterial activity against Bacillus typhi after 24 hrs by twofold serial dilution method; assay type: functional, Salmonella enterica subsp. enterica serovar Typhi; conditions: Salmonella enterica; procedure, shortened: as §3
Albumin [15] = molecular target: T1, Albumin; experiment: Ratio of binding affinity to human serum albumin in presence of Mg2+ to binding affinity to human serum albumin absence of Mg2+; assay type: ADME; conditions: isolated protein
Micrococcus luteus = experiment: Antibacterial activity against Micrococcus luteus ATCC 4698 after 24 hrs by twofold serial dilution method; assay type: functional; conditions: ATCC 4698, 24 h; procedure, shortened: as §2
Pseudomonas aeruginosa = experiment: Antibacterial activity against Pseudomonas aeruginosa ATCC 27853 after 24 hrs by twofold serial dilution method; assay type: functional; conditions: ATCC 27853, 24 h; procedure, shortened: as §2

T1 sequence (P02768 whole entry): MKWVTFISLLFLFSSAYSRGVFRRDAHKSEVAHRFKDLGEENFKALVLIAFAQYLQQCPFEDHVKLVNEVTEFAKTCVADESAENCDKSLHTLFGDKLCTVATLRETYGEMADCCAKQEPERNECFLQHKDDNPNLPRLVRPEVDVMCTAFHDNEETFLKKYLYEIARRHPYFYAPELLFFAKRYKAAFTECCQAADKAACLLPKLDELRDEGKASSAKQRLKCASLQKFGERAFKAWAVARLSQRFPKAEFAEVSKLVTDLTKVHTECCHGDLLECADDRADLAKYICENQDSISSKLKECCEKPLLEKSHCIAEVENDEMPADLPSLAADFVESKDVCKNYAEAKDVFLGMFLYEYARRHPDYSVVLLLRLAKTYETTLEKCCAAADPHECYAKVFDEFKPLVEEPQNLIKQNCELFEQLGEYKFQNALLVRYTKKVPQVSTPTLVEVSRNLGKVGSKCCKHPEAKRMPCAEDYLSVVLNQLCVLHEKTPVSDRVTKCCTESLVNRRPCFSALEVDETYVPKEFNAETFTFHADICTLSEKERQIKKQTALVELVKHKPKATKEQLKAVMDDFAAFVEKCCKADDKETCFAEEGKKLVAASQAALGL

| Structure (SMILES) | MIC (Candida albicans) [µg/mL] | MIC (Candida) [µg/mL] | MIC (Bacillus subtilis) [µg/mL] | MIC (Escherichia coli) [µg/mL] | MIC (Staphylococcus aureus [5]) [µg/mL] | MIC (Staphylococcus aureus [12]) [µg/mL] | MIC (Bacillus) [µg/mL] | MIC (Salmonella typhi) [µg/mL] | MIC (Micrococcus luteus) [µg/mL] | MIC (Pseudomonas aeruginosa) [µg/mL] | further results |
| --- | --- | --- | --- | --- | --- | --- | --- | --- | --- | --- | --- |
| O=C(/C(=C/c1ccccc1)n1cncn1)c1ccc(F)cc1N1CCCCC1 | 16 (≈ 42.5 µM) | 8 (≈ 21.3 µM) | 8 (≈ 21.3 µM) | 16 (≈ 42.5 µM) | 4 (≈ 10.6 µM) | 16 (≈ 42.5 µM) | 8 (≈ 21.3 µM) | 8 (≈ 21.3 µM) | 4 (≈ 10.6 µM) | 16 (≈ 42.5 µM) | Activity (DNA [1]): Active; Ratio (Albumin [2]): 0.835; Ratio (Albumin [3]): 1.324; Ratio (Albumin [4]): 0.887; KSV (Albumin [6]): 5.84 ×10⁴ L/mol; Ratio (Albumin [7]): 0.819; Ratio (Albumin [8]): 0.959; KSV (Albumin [9]): 7.59 ×10⁴ L/mol; KSV (Albumin [10]): 6.72 ×10⁴ L/mol; Activity (DNA [11]): Dose-dependent effect; K (DNA [11]): 1.22 ×10⁴ L/mol; Ratio (Albumin [13]): 0.918; Ratio (Albumin [14]): 1.151; Ratio (Albumin [15]): 1.068 |
| O=C(/C(=C/c1ccccc1)n1cncn1)c1ccc(N2CCOCC2)cc1N1CCOCC1 | 128 (≈ 287 µM) | 64 (≈ 144 µM) | 64 (≈ 144 µM) | 32 (≈ 71.8 µM) | 64 (≈ 144 µM) | 32 (≈ 71.8 µM) | 64 (≈ 144 µM) | 32 (≈ 71.8 µM) | 64 (≈ 144 µM) | 128 (≈ 287 µM) | – |
| O=C(/C(=C/c1ccccc1)n1cncn1)c1ccc(N2CCCCC2)cc1N1CCCCC1 | 16 (≈ 36.2 µM) | 16 (≈ 36.2 µM) | 32 (≈ 72.5 µM) | 64 (≈ 145 µM) | 32 (≈ 72.5 µM) | 16 (≈ 36.2 µM) | 64 (≈ 145 µM) | 32 (≈ 72.5 µM) | 64 (≈ 145 µM) | 128 (≈ 290 µM) | – |
| O=C(/C(=C/c1ccccc1)n1cncn1)c1ccc(N2CCCC2)cc1N1CCCC1 | 8 (≈ 19.3 µM) | 4 (≈ 9.67 µM) | 16 (≈ 38.7 µM) | 32 (≈ 77.4 µM) | 16 (≈ 38.7 µM) | 32 (≈ 77.4 µM) | 32 (≈ 77.4 µM) | 8 (≈ 19.3 µM) | 16 (≈ 38.7 µM) | 32 (≈ 77.4 µM) | – |
| O=C(/C(=C/c1ccc(F)cc1)n1cncn1)c1ccc(F)cc1F | 64 (≈ 194 µM) | 64 (≈ 194 µM) | 64 (≈ 194 µM) | 32 (≈ 97.2 µM) | 128 (≈ 389 µM) | 64 (≈ 194 µM) | 16 (≈ 48.6 µM) | 32 (≈ 97.2 µM) | 32 (≈ 97.2 µM) | 32 (≈ 97.2 µM) | – |
| O=C(/C(=C/c1ccccc1)n1cncn1)c1ccc(F)cc1F | 128 (≈ 411 µM) | 64 (≈ 206 µM) | 64 (≈ 206 µM) | 32 (≈ 103 µM) | 64 (≈ 206 µM) | 32 (≈ 103 µM) | 64 (≈ 206 µM) | 32 (≈ 103 µM) | 64 (≈ 206 µM) | 128 (≈ 411 µM) | – |
| O=C(/C(=C/c1ccc(Cl)cc1)n1cncn1)c1ccc(F)cc1F | 16 (≈ 46.3 µM) | 16 (≈ 46.3 µM) | 32 (≈ 92.6 µM) | 64 (≈ 185 µM) | 32 (≈ 92.6 µM) | 16 (≈ 46.3 µM) | 64 (≈ 185 µM) | 32 (≈ 92.6 µM) | 64 (≈ 185 µM) | 128 (≈ 370 µM) | – |
| CCn1cc(C(=O)O)c(=O)c2cc(F)c(N3CCNCC3)cc21 [NORFLOXACIN] | – | – | 1 (≈ 3.13 µM) | 16 (≈ 50.1 µM) | 8 (≈ 25.1 µM) | 0.5 (≈ 1.57 µM) | 8 (≈ 25.1 µM) | 4 (≈ 12.5 µM) | 2 (≈ 6.26 µM) | 16 (≈ 50.1 µM) | – |
| OC(Cn1cncn1)(Cn1cncn1)c1ccc(F)cc1F [FLUCONAZOLE] | 1 (≈ 3.27 µM) | 4 (≈ 13.1 µM) | – | – | – | – | – | – | – | – | – |
